Holding throughout (type): functional
Test [1] deals with Staphylococcus aureus. Nature of the test: Antimicrobial activity against homotypic oxacillin resistant and vancomycin resistant Staphylococcus aureus isolate 5836V32 by broth microdilution method. The gist of the method: (§1)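 Broth microdilution MIC in cation-adjusted Mueller-Hinton broth per CLSI (formerly NCCLS) guidelines. Strains were routinely grown in brain heart infusion broth or agar at 37°C with shaking at 220 rpm. Vancomycin-passaged derivatives were raised by serial broth passage through 0.5 to 32 µg/ml vancomycin, then maintained on BHI agar with 32 µg/ml vancomycin.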
In general terms: Dilution methods test growth across graded concentrations, often in twofold steps.

Test [2] has as its system Staphylococcus aureus. The test is described as follows: Antimicrobial activity against oxacillin sensitive Staphylococcus aureus isolate 450MHomoex with SCCmec excised genotype by broth microdilution method. In short, it runs like this: as §1
The subject of test [3] is Staphylococcus aureus. Nature of the test: Antimicrobial activity against homotypic oxacillin resistant and vancomycin intermediate resistant Staphylococcus aureus isolate 5827 by broth microdilution method. The gist of the method:
as §1

The test system of test [4] is Staphylococcus aureus. Nature of the test: Antimicrobial activity against heterotypic oxacillin resistant and vancomycin intermediate resistant Staphylococcus aureus isolate 5836 by broth microdilution method. The gist of the method:
as §1

In test [5] the test system is Staphylococcus aureus. Nature of the test: Antimicrobial activity against homotypic oxacillin resistant and vancomycin resistant Staphylococcus aureus isolate 3130V32 by broth microdilution method. The gist of the method:
as §1

The test system of test [6] is Staphylococcus aureus. Nature of the test: Antimicrobial activity against homotypic oxacillin resistant and vancomycin sensitive Staphylococcus aureus isolate 3130 by broth microdilution method. The gist of the method: as §1
Test [7] deals with Staphylococcus aureus. The test is described as follows: Antimicrobial activity against oxacillin sensitive and vancomycin resistant Staphylococcus aureus isolate VP32 by broth microdilution method. The gist of the method:
as §1

Test [8] deals with Staphylococcus aureus. The test is described as follows: Antimicrobial activity against homotypic oxacillin resistant and vancomycin resistant Staphylococcus aureus isolate 5827V32 by broth microdilution method. The gist of the method: as §1
In test [9] the test system is Staphylococcus aureus. The test is described as follows: Antimicrobial activity against oxacillin sensitive and vancomycin resistant Staphylococcus aureus isolate 5836VR by broth microdilution method. The gist of the method: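 MIC by broth microdilution in cation-adjusted Mueller-Hinton broth, following CLSI (formerly NCCLS) guidelines. The isolate came from an MRSA parent passaged in broth through stepwise vancomycin (0.5 to 32 µg/ml). It was then kept on BHI agar with 32 µg/ml vancomycin and selected as unable to grow on 6 µg/ml oxacillin. Routine growth was in BHI at 37°C.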

Test [10] relates to Staphylococcus aureus. Nature of the test: Antimicrobial activity against oxacillin sensitive and tetracycline and vancomycin resistant Staphylococcus aureus isolate 3130V32deltamecA with mecA::tetM genotype by broth microdilution method. The gist of the method:
as §1

The test system of test [11] is Staphylococcus aureus. The test is described as follows: Antimicrobial activity against oxacillin sensitive and vancomycin resistant Staphylococcus aureus isolate 3130VR by broth microdilution method. The gist of the method:
as §1

Test [12] has as its system Staphylococcus aureus. Nature of the test: Antimicrobial activity against oxacillin sensitive and tetracycline resistant Staphylococcus aureus isolate 450MHomodeltamecA with mecA::tetM genotype by broth microdilution method. In short, it runs like this: as §1
For test [13], the system named is Staphylococcus aureus. The test is described as follows: Antimicrobial activity against homotypic oxacillin resistant Staphylococcus aureus isolate 450MHomo by broth microdilution method. The gist of the method: as §1

Here are results for 2 compounds from ChEMBL document CHEMBL1255285, “Spontaneous deletion of the methicillin resistance determinant, mecA, partially compensates for the fitness cost associated with high-level vancomycin resistance in Staphylococcus aureus” (2008).

≈ marks a conversion by molar mass, not a printed value.

For orientation: MIC means the smallest concentration in the dilution series that meets the test's criterion for growth inhibition. Low readings indicate greater potency, high ones weaker potency. With `Cc1onc(-c2ccccc2)c1C(=O)N[C@@H]1C(=O)N2[C@@H]1SC(C)(C)[C@@H]2C(=O)O` [OXACILLIN], the MIC in the test on Staphylococcus aureus [1] is > 8 µg/mL; in the test with Staphylococcus aureus [2], 0.5 µg/mL (≈ 1.25 µM); against Staphylococcus aureus [3], > 8 µg/mL; against Staphylococcus aureus [4], > 8 µg/mL; against Staphylococcus aureus [5] it was > 8 µg/mL; in the test with Staphylococcus aureus [6], > 8 µg/mL. The MIC in the test with Staphylococcus aureus [7] was 0.5 µg/mL (≈ 1.25 µM); in the test with Staphylococcus aureus [8], > 8 µg/mL; with Staphylococcus aureus [9], 0.25 µg/mL (≈ 0.623 µM); against Staphylococcus aureus [10] it was 0.5 µg/mL (≈ 1.25 µM); in the test on Staphylococcus aureus [11], 0.5 µg/mL (≈ 1.25 µM); in the test on Staphylococcus aureus [12], 0.5 µg/mL (≈ 1.25 µM). The MIC against Staphylococcus aureus [13] was > 8 µg/mL.

Consider `CN[C@H](CC(C)C)C(=O)N[C@H]1C(=O)N[C@@H](CC(N)=O)C(=O)N[C@H]2C(=O)N[C@H]3C(=O)N[C@H](C(=O)N[C@H](C(=O)O)c4cc(O)cc(O)c4-c4cc3ccc4O)[C@H](O)c3ccc(c(Cl)c3)Oc3cc2cc(c3O[C@@H]2O[C@H](CO)[C@@H](O)[C@H](O)[C@H]2O[C@H]2C[C@](C)(N)[C@H](O)[C@H](C)O2)Oc2ccc(cc2Cl)[C@H]1O` [VANCOMYCIN], for which the MIC in the test on Staphylococcus aureus [1] stood at 32 µg/mL (≈ 22.1 µM); against Staphylococcus aureus [4], 8 µg/mL (≈ 5.52 µM); in the test with Staphylococcus aureus [5], 32 µg/mL (≈ 22.1 µM); in the test with Staphylococcus aureus [7], 32 µg/mL (≈ 22.1 µM); against Staphylococcus aureus [8], 32 µg/mL (≈ 22.1 µM); in the test with Staphylococcus aureus [9], 32 µg/mL (≈ 22.1 µM). Moreover, the MIC with Staphylococcus aureus [10] and against Staphylococcus aureus [11] was 32 µg/mL (≈ 22.1 µM) in each case.
